KCNQ1 inh – inhibitors of human KCNQ1 potassium channel; P51787; CHO-K1 KCNQ1, FluxOR thallium flux fluorescence; active compounds read high; B-score at 10 µM; actives 1.3% (n = 310,000); AID 2642;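 active = compounds whose thallium flux B-score, printed positive for inhibition, exceeds three library SD while starting fluorescence stays within three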;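 note: channel opened by potassium depolarization with thallium stimulus after 20 min compound exposure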
hERG protect – shields human hERG channel from block by proarrhythmic agents; Q12809; CHO-hERG, FluxOR thallium flux, dofetilide IC70 present; activation (rescue from dofetilide block), less the hit threshold, % at 10 µM; actives 0.51% (n = 310,000);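 active = activation above the mean of controls blocked by dofetilide plus 5 SD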;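 note: thallium influx through hERG after potassium depolarization seen as dye fluorescence rise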
KCNQ1 pot – potentiators or activators of human KCNQ1 potassium channel; P51787; CHO-K1 KCNQ1, thallium flux FluxOR fluorescence; active compounds read high; B-score at 10 µM; actives 0.35% (n = 310,000);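 active = fluorescence ratio B-score, a plate-corrected score, at least three library SD, with initial intensity B-score within 5 SD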
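System: Stable KCNQ1 CHO-K1 line | Incubation: 90 min dye loading and 20 min compound exposure, both at room temperature | Measure: Ratio B score | Medium: Assay buffer for compound exposure, DMSO matched across wells | Compound dosing: Single-concentration screen | Probe or stimulus: K+/Tl+ depolarizing stimulus | Measured by: Kinetic FluxOR fluorescence, 10 s baseline plus 110 s post-stimulus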
KCNK9 inh – blocks the human KCNK9 two-pore domain potassium channel. HEK293 KCNK9, FluxOR thallium flux fluorescence; active compounds read low. B-score at 10 µM. AID 488922. Q9NPC2. actives 1.2% (n = 310,000);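 active = ratio B-score over 3 SD below the library mean, with starting fluorescence within 5 SD of its mean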;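 note: negative B-score means less thallium flux so channel inhibition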
KCNK3 block – human KCNK3 channel inhibition, primary screen | B-score at 10 µM | actives 0.84% (n = 340,000) | CHO-KCNK3 thallium flux, FluxOR fluorescence; active compounds read low | O14649;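 active = B-score under library mean minus 4 SD, starting fluorescence ratio at most library mean plus 5 SD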;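 note: more negative B-score means stronger inhibition of thallium flux through KCNK3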
Starred values were filed as active, the others as inactive; i = inactive; . = not tested or not shown. Sampled rows, rich in hits. Any-hit rate of the full collection: about 3.1%.

SMILES	KCNQ1 inh	hERG protect	KCNQ1 pot	KCNK9 inh	KCNK3 block
COc1ccc(C(c2c(NC(=O)c3ccco3)sc(C)c2C)N2CCOCC2)cc1 (stereo not drawn)	.	.	.	.	-11*
O=C(CSc1ncnc2c1cnn2-c1ccc(Cl)cc1)NCc1ccc2c(c1)OCO2	i	4.7*	i	i	i
CSC(=NC#N)N1CCN(C(=NC#N)SC)CC1	i	-6	i	i	i
CC1(c2nnc(-c3ccc(Cl)cc3)o2)CC(c2c(Cl)cccc2Cl)=NO1 (stereo not drawn)	i	-4	i	-7.6*	i
CSc1ncccc1C(=O)NCCc1ccc(S(N)(=O)=O)cc1	i	-3	i	i	i
COC(CNC(=O)c1c[nH]c2ccc(S(=O)(=O)N(C)c3ccc(F)cc3)cc2c1=O)OC	i	-1	i	i	i
NC(N)=NC(=O)c1nc(Cl)c(N2CCCCCC2)nc1N	.	.	.	.	-9.8*
Nc1c(Br)cc2c([nH]c(=O)c3ccccc32)c1Br	.	.	.	.	i
CC(=O)Oc1c(S(=O)(=O)c2ccc(C)cc2)c(C)nn1C(C)(C)C	i	-15	i	i	i
CCOc1cc(/C=C2\SC(=N)N(c3nonc3N)C2=O)ccc1OCC(N)=O	i	6.4*	i	i	i
Cc1ccc(S(=O)(=O)N2CCC(=O)N(C(COC(=O)Nc3ccccc3)Cc3ccccc3)CC2)cc1 (stereo not drawn)	i	-16	i	-6.7*	i
COc1ccc(C(=O)C2CCCN(Cc3cccn3-c3ccccn3)C2)cc1F (stereo not drawn)	i	-29	i	i	i
CN1/C(=C/C(=O)c2nc(S(C)(=O)=O)ncc2Cl)C(C)(C)c2ccccc21	6*	-17	i	i	i
Cc1cc(/C=C(/C#N)c2nc3ccccc3[nH]2)c(C)n1-c1cccc([N+](=O)[O-])c1	8*	-6	i	i	i
COc1ccccc1-n1nnnc1SCC(=O)NC1CCCCC1	i	-10	i	i	i
O=C(CCN1C(=O)/C(=C\C=C\c2ccccc2)SC1=S)Nc1cccc(C(=O)O)c1	i	45*	i	i	i
O=C1/C(=N\S(=O)(=O)c2cccs2)C([n+]2cccc(Cc3ccccc3)c2)=C([O-])c2ccccc21	i	-8	i	-6.6*	i
CCOc1ccc(CN(C)C(=O)CNC(=O)c2sc3ccccc3c2Cl)cc1	.	.	.	.	i
CCOc1ccccc1NC(=O)C(=O)CC(=O)c1ccc(OC)cc1	i	15*	14*	i	i
Cc1ccc(/C(O)=C/C(=O)C(=O)NC23CC4CC(CC(C4)C2)C3)cc1	i	8.5*	15*	i	i
Cc1ccc(C(C(=O)NC(C)(C)C)N(Cc2cccnc2)C(=O)C(=O)NC2CCCCC2)o1 (stereo not drawn)	i	33*	i	i	i
CCNC(=S)NNC(=O)c1cc(-c2cccc(OC)c2)nc2ccccc12	6*	-20	i	i	i
C=CCn1c(SCN2C(=O)c3ccccc3C2=O)nc2ccc(Cl)cc2c1=O	i	3	9*	i	i
CCOC(=O)/C(=C\c1cccnc1)C(=O)c1cc(C(C)=O)c(Nc2ccccc2)s1	i	-9	36*	i	i
Cc1cn(C2OC(COC(=O)c3ccccc3)C(O)C2O)c(=O)[nH]c1=O (stereo not drawn)	i	-14	i	i	i
SMILES	KCNQ1 inh	hERG protect	KCNQ1 pot	KCNK9 inh	KCNK3 block
CCCOc1ccc(Cc2c(Cl)nc(SC)nc2N(C)C)cc1	i	-10	i	i	i
CCOC(=O)C1(CC2CC2)CCN(Cc2cn[nH]c2-c2cccc(F)c2)CC1	i	-10	i	i	i
O=C(COC(=O)c1ccccc1C(=O)c1ccc(Cl)c([N+](=O)[O-])c1)NC1CC1	i	-25	i	i	i
CN(C)Cc1c(O)ccc2c1O/C(=C\C=C\c1ccccc1)C2=O	9*	-28	i	i	i
O=C(Nc1ccccn1)c1cc(-c2cccnc2)nc2ccc(Br)cc12	i	-13	i	-6.9*	i
O=C(c1nc2n(n1)C(c1ccc(Cl)cc1)C=C(c1ccccc1)N2)N1CCOCC1 (stereo not drawn)	i	-15	i	-6.8*	i
CCOC(=O)/C(C#N)=C/c1ccc(OC)c(OC)c1	i	-10	i	i	i
CCOC(=O)C1CCN(C(=O)Cc2c(C(=O)O)n(CC)c3ccccc23)CC1	i	5.5*	i	i	i
CCn1c(SC(C)C(=O)O)nc2sc3c(c2c1=O)CCC3 (stereo not drawn)	i	15*	14*	i	i
COc1ccc(S(=O)(=O)N(Cc2ccccc2)c2ccccc2C(=O)Nc2ccccc2C(=O)NCc2ccco2)cc1	i	-4	i	-6.9*	i
Cc1ccc(C(=O)NNC(=S)Nc2cccc(Cl)c2Cl)cc1[N+](=O)[O-]	9*	-10	i	i	i
CCCCN1C(=O)/C(=C/C=C2\N(C)c3ccccc3C2(C)C)SC1=S	11*	-17	i	i	.
CCC1c2ccc(C)n2CCN1C(=O)Nc1ccccc1C(=O)OC (stereo not drawn)	i	-8	i	-7*	i
Cc1ccc(C(=O)NNC(=O)c2cccc(Br)c2)cc1	i	11*	i	i	i
O=C(COc1ccccc1Cl)N(Cc1cccs1)C1CCS(=O)(=O)C1 (stereo not drawn)	i	-5	i	i	i
O=C(O)Cn1c(=O)c2c3c(sc2n(Cc2ccccc2)c1=O)CCCC3	i	-4	i	i	i
O=C(N/N=C/c1cccs1)c1cc(-c2ccncc2)nc2ccccc12	i	-3	i	i	i
Cn1c(Cl)c(C(=O)Nc2ccccc2)c2ccccc21	.	.	.	.	i
CCOC(=O)C1=C(C)n2c(s/c(=C/c3cccc([N+](=O)[O-])c3)c2=O)=NC1c1ccc(O)c(OC)c1 (stereo not drawn)	6*	-14	i	i	i
COc1ccc(NC(=O)Cn2nnc(C(=O)Nc3ccc(F)c(Cl)c3)c2N)cc1	i	-4	i	i	i
Cc1cccc(NC(=S)NNC(=O)c2csc3c2CCCC3)c1	i	-9	i	i	i
CCCN1CCC(=O)N(CCSc2ccc(C)cc2)CC1	i	-3	i	i	i
O=S(=O)(Nc1ccc(F)cc1)c1ccc(NS(=O)(=O)c2cccs2)cc1	i	-4	i	i	i
